Laboratory results taken from ChEMBL document CHEMBL1629518, “Structure-based approach to nanomolar, water soluble matrix metalloproteinases inhibitors (MMPIs)” (Eur J Med Chem, 2010).
≈ marks a conversion by molar mass, not a printed value.

Key:
[1] = molecular target: Macrophage metalloelastase (Homo sapiens, UniProt P39900); assay: Inhibition of MMP12 by fluorimetric assay
Method in brief: (§1)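 Enzyme source was the catalytic domain of each MMP. Inhibition was reported as Ki values.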

[2] = Solubility of the compound in water; type: physicochemical
Matrilysin = molecular target: T1, Matrilysin (Homo sapiens, UniProt P09237); assay: Inhibition of MMP7 by fluorimetric assay; method in brief: as §1
T1 sequence (P09237 whole entry): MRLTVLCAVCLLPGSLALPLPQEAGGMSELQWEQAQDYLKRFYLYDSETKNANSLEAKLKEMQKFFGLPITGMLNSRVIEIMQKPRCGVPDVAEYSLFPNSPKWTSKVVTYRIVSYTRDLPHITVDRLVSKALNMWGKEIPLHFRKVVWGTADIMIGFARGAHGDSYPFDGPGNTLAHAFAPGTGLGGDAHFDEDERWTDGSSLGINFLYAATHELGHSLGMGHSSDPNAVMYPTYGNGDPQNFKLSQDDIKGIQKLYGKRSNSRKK

Collagenase 3 = Collagenase 3 (Homo sapiens, UniProt P45452); assay: Inhibition of MMP13 by fluorimetric assay; method in brief: as §1
Interstitial collagenase = molecular target: T2, Interstitial collagenase (Homo sapiens, UniProt P03956); assay: Inhibition of MMP1 by fluorimetric assay; method in brief: as §1
T2 sequence (P03956 whole entry): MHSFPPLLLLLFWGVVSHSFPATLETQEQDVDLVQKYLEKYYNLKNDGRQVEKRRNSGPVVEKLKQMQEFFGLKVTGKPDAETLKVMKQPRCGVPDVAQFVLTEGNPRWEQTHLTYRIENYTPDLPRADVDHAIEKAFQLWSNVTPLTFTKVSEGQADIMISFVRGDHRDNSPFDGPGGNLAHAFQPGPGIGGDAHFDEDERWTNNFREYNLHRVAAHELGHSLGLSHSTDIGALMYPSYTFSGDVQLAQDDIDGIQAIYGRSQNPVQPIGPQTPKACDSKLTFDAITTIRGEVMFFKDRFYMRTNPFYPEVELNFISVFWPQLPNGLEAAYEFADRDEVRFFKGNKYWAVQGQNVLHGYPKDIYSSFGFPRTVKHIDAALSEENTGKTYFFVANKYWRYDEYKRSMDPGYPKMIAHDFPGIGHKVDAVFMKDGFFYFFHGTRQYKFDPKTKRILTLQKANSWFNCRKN

Neutrophil collagenase = Neutrophil collagenase (Homo sapiens, UniProt P22894); assay: Inhibition of MMP8 by fluorimetric assay; method in brief: as §1
Sequence of Neutrophil collagenase (P22894 whole entry): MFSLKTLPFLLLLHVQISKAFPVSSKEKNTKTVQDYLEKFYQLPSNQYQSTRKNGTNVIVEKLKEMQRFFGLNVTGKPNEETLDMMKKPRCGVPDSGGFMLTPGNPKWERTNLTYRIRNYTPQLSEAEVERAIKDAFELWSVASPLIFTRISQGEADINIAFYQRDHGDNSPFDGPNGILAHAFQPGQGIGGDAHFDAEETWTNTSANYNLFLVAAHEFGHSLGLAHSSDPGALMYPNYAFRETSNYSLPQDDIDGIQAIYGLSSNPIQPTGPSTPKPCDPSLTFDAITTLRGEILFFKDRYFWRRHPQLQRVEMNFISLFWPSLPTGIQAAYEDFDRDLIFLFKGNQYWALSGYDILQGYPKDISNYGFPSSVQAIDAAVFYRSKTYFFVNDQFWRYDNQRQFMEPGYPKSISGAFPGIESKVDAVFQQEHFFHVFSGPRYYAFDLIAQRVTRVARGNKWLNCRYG

Sequence of Macrophage metalloelastase (P39900 whole entry, the tested form may be a part): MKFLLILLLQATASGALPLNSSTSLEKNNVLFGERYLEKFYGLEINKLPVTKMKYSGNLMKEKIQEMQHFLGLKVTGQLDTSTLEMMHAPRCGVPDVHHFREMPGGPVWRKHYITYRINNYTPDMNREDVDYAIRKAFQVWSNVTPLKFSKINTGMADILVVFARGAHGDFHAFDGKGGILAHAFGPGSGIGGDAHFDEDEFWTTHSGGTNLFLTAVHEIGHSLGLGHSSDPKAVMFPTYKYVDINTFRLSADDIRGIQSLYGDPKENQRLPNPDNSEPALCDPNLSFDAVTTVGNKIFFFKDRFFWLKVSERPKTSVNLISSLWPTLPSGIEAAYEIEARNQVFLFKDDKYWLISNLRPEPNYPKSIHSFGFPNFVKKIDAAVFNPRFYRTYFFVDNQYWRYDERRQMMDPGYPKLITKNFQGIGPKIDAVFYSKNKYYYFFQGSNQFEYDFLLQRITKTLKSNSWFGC

| SMILES | Ki [1] [µM] | solubility [2] [mg/mL] | Ki (Matrilysin) [µM] | Ki (Collagenase 3) [µM] | Ki (Interstitial collagenase) [µM] | Ki (Neutrophil collagenase) [µM] |
| --- | --- | --- | --- | --- | --- | --- |
| O=C(CN(CCO)S(=O)(=O)c1ccc(F)cc1)NO | 0.04 | 20 (≈ 68.4 mM) | 3 | 0.046 | 0.151 | 0.173 |
| COc1ccc(S(=O)(=O)N(C[C@H](O)CO)[C@H](CO)C(=O)NO)cc1 | 0.007 | 20 (≈ 54.9 mM) | 0.344 | 0.0017 | 0.032 | 0.008 |
| O=C(CN(C[C@H](O)CO)S(=O)(=O)c1ccc(-c2ccccc2)cc1)NO | 0.06 | < 1 | 4 | 0.018 | 0.742 | 0.048 |
| O=C(CN(CCO)S(=O)(=O)c1ccc(-c2ccccc2)cc1)NO |  | 20 (≈ 57.1 mM) | 1.6 | 0.0027 | 0.067 | 0.0046 |
| COc1ccc(S(=O)(=O)N[C@H](CO)C(=O)NO)cc1 | 0.006 | 20 (≈ 68.9 mM) | 0.823 | 0.0022 | 0.143 | 0.009 |
| COc1ccc(S(=O)(=O)N(CC(=O)NO)C[C@H](O)CO)cc1 | 0.008 | 20 (≈ 59.8 mM) | 9 | 0.0036 | 0.16 | 0.024 |
| COc1ccc(S(=O)(=O)N[C@@H](C(=O)NO)[C@@H](C)O)cc1 | 0.011 | 20 (≈ 65.7 mM) | 0.984 | 0.0029 | 0.287 | 0.01 |
| COc1ccc(S(=O)(=O)N(CCO)CC(=O)NO)cc1 | 0.0076 | 20 (≈ 65.7 mM) | 1.5 | 0.001 | 0.128 | 0.013 |
| COc1ccc(S(=O)(=O)N(CC(=O)NO)CC(C)C)cc1 | 0.0043 | 20 (≈ 63.2 mM) | 13 | 0.0031 |  | 0.009 |
| COc1ccc(S(=O)(=O)N(CCO[C@@H]2O[C@H](CO)[C@@H](O)[C@H](O)[C@H]2O)CC(=O)NO)cc1 |  | 20 (≈ 42.9 mM) | 2 | 0.0017 | 0.286 | 0.0091 |
